Screening results deposited in PubChem by Johns Hopkins Ion Channel Center.
Shown are actives, neighbours in structure and some others; about 3.7% of the full set was active somewhere.
KCNK9 inh: human KCNK9 channel inhibition | B-score at 10 µM | 1.2% of 310,000 active | HEK293 KCNK9, FluxOR thallium flux fluorescence; active compounds read low;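 active = ratio B-score over 3 SD below the library mean, with starting fluorescence within 5 SD of its mean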;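 also: negative B-score means less thallium flux so channel inhibition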
hERG protect: compounds protecting human hERG from proarrhythmic drug block; activation (rescue from dofetilide block), less the hit threshold, % at 10 µM; Q12809; 0.51% of 310,000 active; CHO-hERG, FluxOR thallium flux, dofetilide IC70 present;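 active = activation above the mean of controls blocked by dofetilide plus 5 SD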;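 also: thallium influx through hERG after potassium depolarization seen as dye fluorescence rise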
Target sequence (Q12809 whole entry, looked up): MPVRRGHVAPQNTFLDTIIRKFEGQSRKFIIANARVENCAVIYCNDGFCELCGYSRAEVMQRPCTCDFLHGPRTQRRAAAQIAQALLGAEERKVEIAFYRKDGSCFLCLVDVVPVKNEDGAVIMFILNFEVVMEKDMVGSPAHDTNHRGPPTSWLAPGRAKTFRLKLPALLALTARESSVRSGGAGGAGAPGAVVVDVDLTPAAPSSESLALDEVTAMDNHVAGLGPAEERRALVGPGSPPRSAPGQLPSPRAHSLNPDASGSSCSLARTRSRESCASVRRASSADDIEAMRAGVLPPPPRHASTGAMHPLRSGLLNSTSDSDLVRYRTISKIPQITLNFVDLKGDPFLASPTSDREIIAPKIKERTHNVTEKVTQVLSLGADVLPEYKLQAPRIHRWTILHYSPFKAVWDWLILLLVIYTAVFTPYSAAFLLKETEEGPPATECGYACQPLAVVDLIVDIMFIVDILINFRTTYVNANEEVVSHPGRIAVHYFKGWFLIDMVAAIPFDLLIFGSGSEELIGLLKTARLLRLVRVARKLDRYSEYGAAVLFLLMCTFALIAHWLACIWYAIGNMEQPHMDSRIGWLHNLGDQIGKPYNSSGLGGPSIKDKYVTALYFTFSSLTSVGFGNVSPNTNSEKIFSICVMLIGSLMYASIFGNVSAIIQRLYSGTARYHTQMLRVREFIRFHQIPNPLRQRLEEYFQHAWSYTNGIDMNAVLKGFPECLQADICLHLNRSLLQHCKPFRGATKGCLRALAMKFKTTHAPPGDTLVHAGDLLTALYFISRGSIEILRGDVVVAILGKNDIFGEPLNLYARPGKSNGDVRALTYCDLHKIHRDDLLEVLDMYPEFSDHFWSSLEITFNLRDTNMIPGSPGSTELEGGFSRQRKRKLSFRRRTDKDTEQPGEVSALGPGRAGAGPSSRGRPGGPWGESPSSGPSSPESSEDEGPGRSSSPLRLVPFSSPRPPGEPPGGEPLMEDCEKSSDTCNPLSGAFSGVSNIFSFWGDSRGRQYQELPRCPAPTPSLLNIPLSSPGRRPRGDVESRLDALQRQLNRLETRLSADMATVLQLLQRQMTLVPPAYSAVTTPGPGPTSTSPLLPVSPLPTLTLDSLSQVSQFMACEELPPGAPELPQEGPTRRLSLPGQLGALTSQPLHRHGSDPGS
KCNQ1 inh: human KCNQ1 channel inhibition; CHO-K1 KCNQ1, FluxOR thallium flux fluorescence; active compounds read high; B-score at 10 µM; 1.3% of 310,000 active; AID 2642;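 active = compounds whose thallium flux B-score, printed positive for inhibition, exceeds three library SD while starting fluorescence stays within three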;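 also: channel opened by potassium depolarization with thallium stimulus after 20 min compound exposure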
KCNQ1 act: potentiates or activates the human KCNQ1 potassium channel; B-score at 10 µM; P51787; CHO-K1 KCNQ1, thallium flux FluxOR fluorescence; active compounds read high; AID 2648; 0.35% of 310,000 active;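 active = fluorescence ratio B-score, a plate-corrected score, at least three library SD, with initial intensity B-score within 5 SD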
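assay system = KCNQ1-transfected CHO-K1 cells | medium = assay buffer with matched DMSO | probe or stimulus = depolarizing K+/Tl+ stimulus, K2SO4 and Tl2SO4 each 12.5 mM in 5x stock | dosing = single dose | incubation = dye 90 min, compound 20 min, room temperature | detection = kinetic FluxOR fluorescence, 10 s baseline plus 110 s post-stimulus | evaluation = ratio B score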
KCNK3 block: human KCNK3 channel inhibition, primary screen. O14649. CHO-KCNK3 thallium flux, FluxOR fluorescence; active compounds read low. B-score at 10 µM. 0.84% of 340,000 active;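 active = B-score under library mean minus 4 SD, starting fluorescence ratio at most library mean plus 5 SD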;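 also: more negative B-score means stronger inhibition of thallium flux through KCNK3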
Kir21 inh: inhibitors of mouse Kir2.1 inward-rectifier potassium channel; 0.85% of 310,000 active; HEK293-Kir2.1, FluxOR thallium flux fluorescence; active compounds read low; B-score at 10 µM; AID 1672;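 active = fluorescence ratio B-score at or below minus 3 SD of library scores, with starting-brightness B-score within 2 SD, cut at about -4.2 in these data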;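 also: channel flux triggered by added potassium and thallium sulfate stimulus; B-score of peak minus minimum fluorescence over baseline after thallium stimulus; more negative B-score means stronger Kir2.1 block with less thallium influx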
KCNK9 block conf: confirmation of human KCNK9 potassium channel inhibitors; shares compounds with KCNK9 inh; HEK293 KCNK9 cells, FluxOR thallium flux fluorescence; inhibition, % at 10 µM; 43% of 4,900 active;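 active = thallium signal inhibited by more than 5 SD of the compound-free buffer control wells, on both duplicate plates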;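 also: 0% = assay buffer control wells without compound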
Kir21 sel: selectivity of KCNK9 modulators against mouse Kir2.1; shares compounds with KCNK9 inh; Kir2.1 cells, FluxOR thallium flux fluorescence; inhibition, % at 10 µM; 4% of 4,900 active;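 active = thallium signal drop more than 5 SD beyond the mean of the no-compound control wells, seen in both duplicate plates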;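 also: signal is fluorescence rise after thallium addition divided by baseline fluorescence; plate controls were assay buffer only for no effect and full block by chlorpromazine control for full effect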
HEK293 Tl ctr: second counter-screen for KCNK9 modulators: effect in non-induced cells. shares compounds with KCNK9 inh. non-induced KCNK9-HEK293, FluxOR thallium flux. inhibition, % at 10 µM. 40% of 4,900 active. AID 492997;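 active = thallium signal drop beyond 5 SD of the untreated control mean, on both duplicate plates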;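 also: plate controls were buffer only IC0 wells for no effect and SID17386958 at its maximal inhibitory level for full effect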
An asterisk follows results filed as active; i = inactive; nt = no result given.

SMILES | KCNK9 inh | hERG protect | KCNQ1 inh | KCNQ1 act | KCNK3 block | Kir21 inh | KCNK9 block conf | Kir21 sel | HEK293 Tl ctr
Cc1cccc(NS(=O)(=O)c2cccc(C(=O)N3CCC3)c2)c1 | nt | nt | nt | nt | i | nt | nt | nt | nt
COc1cc(C)c(C(=O)Oc2cc(C)c(C(=O)O)c(O)c2C)c(OC)c1C | i | -9 | i | i | i | -0.02 | i | i | i
CCOc1ccccc1N1CCN(S(=O)(=O)c2ccc(Cl)s2)CC1 | i | -7 | i | i | i | 0.92 | i | i | i
O=S(=O)(c1ccccc1)c1cnc(-c2ccccc2)nc1N1CCCC1 | i | -16 | i | i | i | 0.3 | nt | nt | nt
c1cnc2ccc(C(c3nnnn3C3CCCC3)N3CCN(c4nc5ccccc5s4)CC3)cc2c1 (stereo unspecified) | -9.2* | -8 | i | i | -9.1* | 0.33 | i | i | 40%*
Oc1cccc(C(Nc2nccs2)c2ccc3cccnc3c2O)c1 (stereo unspecified) | i | -17 | i | i | i | -0.56 | i | i | i
O=C(O)CN1C(=O)/C(=C\c2ccccc2OCc2ccc(Cl)cc2)SC1=S | i | -9 | i | i | i | 0.8 | i | i | i
C=CCc1ccc(OCCCOc2ccc(C)c(C)c2)c(OC)c1 | i | -11 | i | i | i | -0.41 | i | i | i
O/N=C/c1cc(Br)ccc1OCc1cccc(F)c1 | -8.9* | -8 | i | i | i | -2 | 46%* | i | 34%*
CC1CN(S(=O)(=O)c2ccc(C(=O)Nc3nnc(-c4ccc5c(c4)CCCC5)o3)cc2)CC(C)O1 (stereo unspecified) | i | -9 | i | i | i | 1.4 | i | i | i
CCOC(=O)CCNCc1ccc(OC)c(OC)c1 | i | -9 | i | i | i | -0.12 | nt | nt | nt
O=C(CCC(=O)N1CCOc2ccc(Cl)cc21)NCCCN1CCN(c2ccccc2F)CC1 | i | -12 | i | i | i | -2 | nt | nt | nt
COC(=O)c1[nH]c2ccc(C)cc2c1NS(=O)(=O)c1ccc(F)c(C)c1 | i | -18 | i | i | i | -0.21 | nt | nt | nt
CC(NC(=O)COC(=O)COc1ccc(C(=O)c2ccccc2)cc1)c1ccccc1 (stereo unspecified) | nt | nt | nt | nt | i | nt | nt | nt | nt
CCC(c1nnnn1CCc1ccccc1)N(Cc1ccco1)Cc1cc2cccc(C)c2[nH]c1=O (stereo unspecified) | -10* | -12 | 7* | i | i | -1.7 | 33%* | i | 30%*
CCOC(=O)c1ccc(NC(=S)N2CCN(C(=O)C3CCCO3)CC2)cc1 (stereo unspecified) | i | -9 | i | i | i | -0.02 | nt | nt | nt
Cc1ccccc1OCc1nc2ccccc2c(=O)n1/N=C/c1cccc([N+](=O)[O-])c1 | -8.8* | -9 | i | i | i | 2.7 | i | i | i
O=C(OCC(=O)N1CCCc2ccccc21)c1cnc(Cl)c(Cl)c1 | i | -19 | i | i | i | -0.86 | i | i | i
N#Cc1ccccc1CSc1nc(N2CCCCC2)nc(N2CCCCC2)n1 | i | -11 | i | i | i | -0.87 | i | i | i
Cc1cc(C)c(C(=O)C2OC(=O)C(C)(C)C(=O)C2(C)C)c(C)c1 (stereo unspecified) | i | -11 | i | i | i | 0.34 | i | i | i
Cc1ccccc1COc1ccc(/C=N/NC(=O)c2nnn(-c3nonc3N)c2CN2CCC(C)CC2)cc1 | i | -4 | i | i | i | 0.57 | i | i | i
COc1ccc(-c2cc3ccc(OC(C)C(=O)O)cc3oc2=O)cc1 (stereo unspecified) | i | -1 | i | i | i | 0.24 | nt | nt | nt
CCCCOn1c(C)c(C(=O)OCC)c2c3nonc3ccc21 | -8.4* | -11 | i | i | i | 0.55 | 33%* | i | 32%*
CCCCN(C)Cc1cc(=O)oc2cc3c(cc12)CCCC3 | i | -3 | i | i | i | 0.36 | i | i | i
Cc1cccc(N2CCN(C(=S)c3ccc(-c4ccccc4[N+](=O)[O-])o3)CC2)c1 | i | -10 | i | i | i | 0.11 | i | i | i
SMILES | KCNK9 inh | hERG protect | KCNQ1 inh | KCNQ1 act | KCNK3 block | Kir21 inh | KCNK9 block conf | Kir21 sel | HEK293 Tl ctr
Cc1cc(C(=O)CSc2ncnc3ccccc23)c(C)n1C1CC1 | nt | nt | nt | nt | i | nt | nt | nt | nt
O=C(N/N=C/c1cn(-c2ccccc2)nc1-c1cccs1)c1ccccc1F | -13* | -18 | 6* | i | -9.1* | 0.77 | 56%* | i | 30%*
CCOC(=O)c1cccc(NC(=O)CSc2nnnn2C)c1 | i | -12 | i | i | i | 0.31 | nt | nt | nt
COc1ccc(-n2c(SCCC#N)nnc2-c2cc(Cl)ccc2OC)cc1Cl | -11* | -16 | i | i | i | -0.37 | 29%* | i | 41%*
O=C(CSc1nc(O)cc(=O)n1-c1ccccc1)Nc1ccc(Br)cn1 | i | -24 | i | i | i | -1 | nt | nt | nt
COc1cc(SC#N)ccc1N=Cc1c(C)[nH]n(-c2ccc(C)c(C)c2)c1=O | i | -4 | i | i | i | 0.89 | i | i | i
COc1ccc(-c2csc3nc(-c4ccccc4OC)oc(=O)c23)cc1 | -11* | -9 | i | i | i | 0.36 | 72%* | i | i
CC(=O)c1c(C)[nH]c(C(=O)CN(C)CC(=O)Nc2ccccc2Cl)c1C | nt | nt | nt | nt | i | nt | nt | nt | nt
CN(C)c1ccc(C=c2c3ccccc3n3c2c2ccccc2[n+]3C)cc1 | nt | nt | nt | nt | i | nt | nt | nt | nt
CC(=O)N1c2ccc(S(=O)(=O)N3CCC(C(=O)N4CCN(c5ccccc5F)CC4)CC3)cc2CC1C (stereo unspecified) | i | -7 | i | i | i | 1 | nt | nt | nt
CCCCN(CCCC)CCNC(=O)c1cn(CC)c2ccc(S(=O)(=O)N3CCc4ccccc4C3)cc2c1=O | i | -21 | i | i | i | -1 | nt | nt | nt
COc1cccc(CC2(CO)CCCN(Cc3sc(N4CCCC4)nc3Cl)C2)c1 (stereo unspecified) | i | -13 | i | i | i | -1.3 | i | i | i
Cc1ccc(-c2ccc(C(=O)Nc3ccccc3)o2)c2ccccc12 | i | -17 | 6* | i | i | 0.9 | i | i | i
Cc1ccc(COc2ccsc2C(=O)O)cc1 | nt | nt | nt | nt | i | nt | nt | nt | nt
Clc1ccc(-c2nnsc2SCc2ccccc2)cc1 | -11* | -8 | i | i | i | 0.03 | i | i | 44%*
